“Also recorded” adds a separate entry of the source. Like-named read-outs stand apart in the source and are kept apart here. Blank lines part the entries; values can stand above or below the compound they belong to.
Assays:
ERRγ [1] = molecular target: T1, ERRγ (Homo sapiens, UniProt P62508); assay: Cell-based; settings: for ERRγ activity (in words): HEK293 co-transfection luciferase
T1 sequence (P62508 1-458): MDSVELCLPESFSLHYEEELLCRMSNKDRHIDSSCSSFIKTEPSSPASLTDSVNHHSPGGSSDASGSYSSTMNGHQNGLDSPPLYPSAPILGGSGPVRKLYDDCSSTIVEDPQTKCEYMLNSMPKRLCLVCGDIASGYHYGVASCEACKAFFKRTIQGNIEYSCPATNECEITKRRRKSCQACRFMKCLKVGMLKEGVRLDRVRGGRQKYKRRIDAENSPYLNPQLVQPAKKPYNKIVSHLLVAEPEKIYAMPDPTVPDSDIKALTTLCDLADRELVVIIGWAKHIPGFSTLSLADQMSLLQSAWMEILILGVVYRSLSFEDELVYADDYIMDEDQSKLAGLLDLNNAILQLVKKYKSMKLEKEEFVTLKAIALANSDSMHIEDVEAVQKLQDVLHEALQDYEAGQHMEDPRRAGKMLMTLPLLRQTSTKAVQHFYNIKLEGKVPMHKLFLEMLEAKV

ERRα [2] = molecular target: T2, ERRα (Homo sapiens, UniProt P11474); assay: Cell-based; settings: for ERRα activity (in words): HEK293 co-transfection luciferase
T2 sequence (P11474 1-423): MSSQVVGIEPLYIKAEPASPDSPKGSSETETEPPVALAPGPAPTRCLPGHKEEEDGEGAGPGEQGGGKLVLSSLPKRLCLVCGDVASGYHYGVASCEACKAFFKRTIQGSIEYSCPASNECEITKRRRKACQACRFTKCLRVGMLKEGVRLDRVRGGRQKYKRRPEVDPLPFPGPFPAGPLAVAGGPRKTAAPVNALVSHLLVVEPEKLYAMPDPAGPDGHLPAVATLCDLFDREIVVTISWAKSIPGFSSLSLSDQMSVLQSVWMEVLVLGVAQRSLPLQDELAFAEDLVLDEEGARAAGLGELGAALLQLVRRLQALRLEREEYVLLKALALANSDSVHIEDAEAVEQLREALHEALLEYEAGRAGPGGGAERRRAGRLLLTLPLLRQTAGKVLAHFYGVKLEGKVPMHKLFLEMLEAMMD

ERRβ [3] = molecular target: T3, ERRβ (Homo sapiens, UniProt O95718); assay: Cell-based co-transfection ERR responsive luciferase reporter assay, ERRβ
T3 sequence (O95718 1-433): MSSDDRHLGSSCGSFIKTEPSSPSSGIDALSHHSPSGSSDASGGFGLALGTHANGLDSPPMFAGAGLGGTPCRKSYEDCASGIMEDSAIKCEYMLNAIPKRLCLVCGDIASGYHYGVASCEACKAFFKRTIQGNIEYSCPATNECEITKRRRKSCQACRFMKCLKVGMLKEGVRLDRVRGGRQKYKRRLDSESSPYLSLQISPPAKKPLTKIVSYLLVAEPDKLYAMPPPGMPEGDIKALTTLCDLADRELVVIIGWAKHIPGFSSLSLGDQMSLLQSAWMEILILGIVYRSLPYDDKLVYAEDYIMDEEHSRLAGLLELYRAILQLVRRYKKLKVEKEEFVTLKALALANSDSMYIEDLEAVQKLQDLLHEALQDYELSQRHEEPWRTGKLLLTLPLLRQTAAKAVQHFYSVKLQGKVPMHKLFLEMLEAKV

[4] = test system: ERR target genes PGC-1α, PGC-1β, CPT1α and PDK4; assay: Gene expression; format: cell-based, mouse; settings: C2C12 cells, 1 μM of tested compounds, 24 h
Procedure, shortened: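 Confluent C2C12 myoblasts (DMEM, 10% FBS, 1% L-glutamine; 2.5 million cells per well) were treated 24 h with test compound in DMSO or with DMSO vehicle, in triplicate groups. Total RNA was column-extracted and 1 μg was reverse-transcribed. Transcripts were quantified by SYBR qPCR, with samples run in duplicate. Relative expression was calculated by ΔΔCt against 36b4 as the reference gene.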

C2C12 cells = assay: Cell viability assay, FITC Annexin V/PI flow cytometry; format: cell-based; settings: 1 and 10 μM, 24 h
Procedure, shortened: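 C2C12 mouse myoblasts were kept in DMEM with 10% FBS and 1% L-glutamine. They were seeded at 2.5 million cells per well and grown 24 h to confluence. Cells were exposed 24 h to test compound in DMSO at 1 or 10 μM, with a DMSO-only control, in triplicate. Harvested cells were stained with FITC-Annexin V and propidium iodide and analysed by flow cytometry for live/dead cells.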

ERRγ [5] = molecular target: T1, ERRγ; settings: cited from earlier work
ERRα [6] = molecular target: T2, ERRα; settings: cited from earlier work
ERRβ [7] = molecular target: T3, ERRβ; settings: cited from earlier work

Structure (SMILES): O=C(NN=Cc1ccccc1)c1ccc(Br)cc1 [Compound 21]
ERRγ activity (in words) (ERRγ [1]): moderate ERRγ activity; also recorded: very weak | ERRα activity (in words) (ERRα [2]): completely lost ERRα activity; also recorded: inactive

Structure (SMILES): Cc1ccc(C(=O)N/N=C/c2ccccc2)cc1 [Compound 24, (E)-N’-Benzylidene-4-methylbenzohydrazide]
PDK4 transcription [4]: potently upregulated | mRNA levels of PGC-1α [4]: increase the mRNA levels | mRNA levels of PGC-1β [4]: increase the mRNA levels | Cell viability / signs of toxicity (C2C12 cells): No signs of toxicity; also recorded: did not show signs of toxicity | EC50 (ERRβ [3]): 0.162 µM

Structure (SMILES): O=C(N/N=C/c1cccs1)c1ccccc1 [Compound 42, (E)-N’-(Thiophen-2-ylmethylene)benzohydrazide]
PDK4 transcription [4]: potently upregulated | mRNA levels of PGC-1α [4]: increase the mRNA levels | mRNA levels of PGC-1β [4]: increase the mRNA levels | ERRγ activity (in words) (ERRγ [1]): weak agonistic effect | ERRα activity (in words) (ERRα [2]): weak agonistic effect | Cell viability / signs of toxicity (C2C12 cells): No signs of toxicity; also recorded: did not show signs of toxicity | EC50 (ERRβ [3]): 1.19 µM | activity toward ERRβ, folds higher than ERRα (ERRβ [3]; from EC50 values): 1.8 folds

Structure (SMILES): Cc1ccccc1C(=O)N/N=C/c1ccccc1O [Compound 29, (E)-N’-(2-Hydroxybenzylidene)-2-methylbenzohydrazide]
EC50 (ERRγ [1]): 0.254 µM | EC50 (ERRα [2]): 0.453 µM | Cell viability / signs of toxicity (C2C12 cells): No signs of toxicity; also recorded: did not show signs of toxicity | EC50 (ERRβ [3]): 0.583 µM

Structure (SMILES): CC(C)c1ccc(/C=N/NC(=O)c2ccc(O)cc2)cc1 [GSK4716 (6)]
ERRα activity (in words) (ERRα [2]): very weak activity | reported activity on ERRγ (ERRγ [5]): agonist | reported activity on ERRα (ERRα [6]): no observed activity | reported activity on ERRβ (ERRβ [7]): agonist | EC50 (ERRβ [3]; read-out: ERRβ EC50, agonism, co-transfection luciferase reporter): 0.28 µM

Structure (SMILES): O=C(N/N=C/c1ccccc1O)c1ccccc1O [Compound 27, (E)-2-Hydroxy-N’-(2-hydroxybenzylidene)benzohydrazide]
EC50 (ERRγ [1]): 1.65 µM | EC50 (ERRα [2]): 0.378 µM | activity toward ERRα, folds higher than ERRβ (ERRα [2]; from EC50 values): ≈ 2 folds | selectivity toward ERRα over ERRγ (ERRα [2]; from EC50 values): > 4 fold | Cell viability / signs of toxicity (C2C12 cells): No signs of toxicity; also recorded: did not show signs of toxicity | EC50 (ERRβ [3]): 0.772 µM

Structure (SMILES): O=C(N/N=C/c1ccccc1O)c1ccccc1O [Compound 36]
ERRγ activity (in words) (ERRγ [1]): inactive

Structure (SMILES): O=C(N/N=C/c1ccccc1[N+](=O)[O-])c1ccc([N+](=O)[O-])cc1 [Compound 38, (E)-4-Nitro-N’-(2-nitrobenzylidene)benzohydrazide]
EC50 (ERRγ [1]): 0.26 µM | EC50 (ERRα [2]): 0.646 µM | fold decrease in potency against ERRα (ERRα [2]; compared to 16): ≈ 1.5 fold

Structure (SMILES): CN(C)c1ccc(C=NNC(=O)c2ccccc2)cc1 [Compound 11]
ERRγ activity (in words) (ERRγ [1]): activity was regained | ERRα activity (in words) (ERRα [2]): no ERRα activity; also recorded: inactive

Structure (SMILES): O=C(NN=Cc1ccccc1)c1ccccc1 [Compound 10]
ERRγ activity (in words) (ERRγ [1]): complete loss of activity; also recorded: completely inactive | ERRα activity (in words) (ERRα [2]): complete loss of activity; also recorded: completely inactive

The next lines start with results.

EC50 (ERRγ [1]): 0.235 µM | EC50 (ERRα [2]): 0.483 µM | EC50 (ERRβ [3]): 0.123 µM
Structure (SMILES): Cc1ccc(C(=O)N/N=C/c2ccccc2O)cc1 [Compound 33, (E)-N’-(2-Hydroxybenzylidene)-4-methylbenzohydrazide]

ERRα activity (in words) (ERRα [2]): no activity
Structure (SMILES): Cc1ccccc1C(=O)NN=Cc1ccccc1 [Compound 23]

IC50 (ERRα [2]): 4.58 µM
Structure (SMILES): O=C(NN=Cc1ccnc2ccccc12)c1ccccc1 [Compound 46, quinolin-4-ylmethylene benzohydrazide]

selectivity toward ERRγ over ERRα (ERRγ [1]; from EC50 values): 1.6 fold | fold more potent toward ERRα than 14 (ERRα [2]; compared to 14): ≈ 17 fold | fold increase in potency toward ERRα compared to 15 (ERRα [2]; compared to 15): > 6 fold
Structure (SMILES): O=C(N/N=C/c1ccccc1[N+](=O)[O-])c1ccccc1 [Compound 16, (E)-N’-(2-Nitrobenzylidene)benzohydrazide]
PDK4 transcription [4]: potently upregulated | expression of CPT1α [4]: significantly increased the expression

ERRγ activity (in words) (ERRγ [1]): moderately potent | ERRα activity (in words) (ERRα [2]): moderately potent
Structure (SMILES): O=C(NN=Cc1ccccc1)c1ccccc1O [Compound 19]

ERRγ activity (in words) (ERRγ [1]): weak activity | ERRα activity (in words) (ERRα [2]): weak activity
Structure (SMILES): O=C(NN=Cc1ccccc1O)c1ccc(Cl)cc1 [Compound 31]

ERRγ activity (in words) (ERRγ [1]): completely inactive | ERRα activity (in words) (ERRα [2]): completely inactive
Structure (SMILES): O=C(N/N=C/c1ccccc1[N+](=O)[O-])c1ccccc1 [Compound 34]

EC50 (ERRγ [1]): 0.398 µM | EC50 (ERRα [2]): 0.54 µM
Structure (SMILES): COc1ccc(/C=N/NC(=O)c2ccc(Br)cc2)cc1 [Compound 35, (E)-4-Bromo-N’-(4-methoxybenzylidene)benzohydrazide]
PDK4 transcription [4]: potently upregulated | mRNA levels of PGC-1α [4]: increased the mRNA levels

ERRγ activity (in words) (ERRγ [1]): completely inactive | ERRα activity (in words) (ERRα [2]): completely inactive
Structure (SMILES): O=C(NN=Cc1ccccc1O)c1ccccc1 [Compound 13]

Reference: paper PMC9137328 (Bioorganic chemistry, 2020)
